ChEMBL document CHEMBL1649231, “In vitro activities of panduratin A against clinical Staphylococcus strains” (2009)
Converted amounts (≈) assume the structure as drawn.

How the values were obtained:
Format in all cases: functional
[1] = test system: Staphylococcus hominis; test: Antimicrobial activity against methicillin-susceptible coagulase-negative Staphylococcus hominis assessed as susceptible isolates after 24 hrs by broth microdilution method
[2] = test system: Mammaliicoccus sciuri; test: Antimicrobial activity against methicillin-susceptible coagulase-negative Staphylococcus sciuri assessed as susceptible isolates after 24 hrs by broth microdilution method
Procedure, shortened: (§1)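 Clinical isolates from blood, body fluids, pus, sputum or genital secretions, identified conventionally or by Vitek, were tested alongside ATCC 29213 and ATCC 12228 controls. CLSI M7-A6 broth microdilution in Mueller-Hinton broth used twofold dilutions from a 10% DMSO solution and 5 × 10^5 CFU/ml inoculum. Drug-free and uninoculated wells served as controls; incubation was aerobic at 37°C for 24 h. MIC was the lowest concentration with no visible growth.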

[3] = test system: Staphylococcus simulans; test: Antimicrobial activity against methicillin-susceptible coagulase-negative Staphylococcus simulans assessed as susceptible isolates after 24 hrs by broth microdilution method; procedure, shortened: as §1
[4] = test system: Staphylococcus hominis; test: Antimicrobial activity against methicillin-resistant coagulase-negative Staphylococcus hominis after 24 hrs by broth microdilution method
Procedure, shortened: (§2)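 Clinical isolates came from blood, body fluids, genital secretions, pus or sputum, identified conventionally or by Vitek. MICs were run by CLSI M7-A6 broth microdilution in Mueller-Hinton broth with 5 × 10^5 CFU/ml inoculum. Agents were twofold serially diluted, starting from 10% DMSO. Drug-free and uninoculated controls were included. Plates were incubated aerobically at 37°C for 24 h; MIC is the lowest concentration giving no visible growth.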

[5] = test system: Staphylococcus epidermidis; test: Bactericidal activity against methicillin-susceptible coagulase-negative Staphylococcus epidermidis after 24 hrs by plate counting method
Procedure, shortened: (§3)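 Clinical staphylococcal isolates from patient body fluids, blood, genital secretions, pus or sputum; species by conventional methods or Vitek. Twofold dilutions in Mueller-Hinton broth, inoculum 5 × 10^5 CFU/ml, 37°C aerobic 24 h (CLSI M7-A6 microdilution). About 100 μl from each well without visible growth spread on MHA; 37°C 24 h. MBC = lowest concentration giving no growth on agar.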

[6] = test system: Staphylococcus haemolyticus; test: Antimicrobial activity against methicillin-susceptible coagulase-negative Staphylococcus haemolyticus assessed as susceptible isolates after 24 hrs by broth microdilution method
[7] = test system: Staphylococcus simulans; test: Antimicrobial activity against methicillin-resistant coagulase-negative Staphylococcus simulans after 24 hrs by broth microdilution method; procedure, shortened: as §2
[8] = test system: Staphylococcus epidermidis; test: Antimicrobial activity against methicillin-susceptible coagulase-negative Staphylococcus epidermidis assessed as susceptible isolates after 24 hrs by broth microdilution method
[9] = test system: Staphylococcus haemolyticus; test: Antimicrobial activity against methicillin-resistant coagulase-negative Staphylococcus haemolyticus assessed as intermediate resistant isolates after 24 hrs by broth microdilution method
[10] = test system: Staphylococcus epidermidis; test: Bactericidal activity against methicillin-resistant coagulase-negative Staphylococcus epidermidis after 24 hrs by plate counting method
[11] = test system: Mammaliicoccus sciuri; test: Antimicrobial activity against methicillin-resistant coagulase-negative Staphylococcus sciuri assessed as resistant isolates after 24 hrs by broth microdilution method
[12] = test system: Mammaliicoccus sciuri; test: Antimicrobial activity against methicillin-susceptible coagulase-negative Staphylococcus sciuri assessed as resistant isolates after 24 hrs by broth microdilution method
[13] = test system: Staphylococcus simulans; test: Antimicrobial activity against methicillin-resistant coagulase-negative Staphylococcus simulans assessed as resistant isolates after 24 hrs by broth microdilution method
[14] = test system: Staphylococcus haemolyticus; test: Antimicrobial activity against methicillin-resistant coagulase-negative Staphylococcus haemolyticus assessed as resistant isolates after 24 hrs by broth microdilution method
[15] = test system: Staphylococcus hominis; test: Bactericidal activity against methicillin-resistant coagulase-negative Staphylococcus hominis after 24 hrs by plate counting method
[16] = test system: Staphylococcus haemolyticus; test: Antimicrobial activity against methicillin-resistant coagulase-negative Staphylococcus haemolyticus assessed as susceptible isolates after 24 hrs by broth microdilution method
[17] = test system: Staphylococcus hominis; test: Antimicrobial activity against methicillin-resistant coagulase-negative Staphylococcus hominis assessed as susceptible isolates after 24 hrs by broth microdilution method
[18] = test system: Staphylococcus simulans; test: Antimicrobial activity against methicillin-susceptible coagulase-negative Staphylococcus simulans assessed as resistant isolates after 24 hrs by broth microdilution method
[19] = test system: Staphylococcus epidermidis; test: Antimicrobial activity against methicillin-resistant coagulase-negative Staphylococcus epidermidis assessed as resistant isolates after 24 hrs by broth microdilution method
[20] = test system: Staphylococcus simulans; test: Antimicrobial activity against methicillin-susceptible coagulase-negative Staphylococcus simulans after 24 hrs by broth microdilution method; procedure, shortened: as §2
[21] = test system: Staphylococcus hominis; test: Antimicrobial activity against methicillin-resistant coagulase-negative Staphylococcus hominis assessed as resistant isolates after 24 hrs by broth microdilution method
[22] = test system: Mammaliicoccus sciuri; test: Bactericidal activity against methicillin-susceptible coagulase-negative Staphylococcus sciuri after 24 hrs by plate counting method; procedure, shortened: as §3
[23] = test system: Staphylococcus aureus; test: Antimicrobial activity against methicillin-resistant Staphylococcus aureus assessed as resistant isolates after 24 hrs by broth microdilution method
[24] = test system: Staphylococcus hominis; test: Antimicrobial activity against methicillin-susceptible coagulase-negative Staphylococcus hominis assessed as resistant isolates after 24 hrs by broth microdilution method
[25] = test system: Staphylococcus simulans; test: Bactericidal activity against methicillin-susceptible coagulase-negative Staphylococcus simulans after 24 hrs by plate counting method; procedure, shortened: as §3
[26] = test system: Mammaliicoccus sciuri; test: Bactericidal activity against methicillin-resistant coagulase-negative Staphylococcus sciuri after 24 hrs by plate counting method; procedure, shortened: as §3
[27] = test system: Staphylococcus hominis; test: Bactericidal activity against methicillin-susceptible coagulase-negative Staphylococcus hominis after 24 hrs by plate counting method; procedure, shortened: as §3
[28] = test system: Mammaliicoccus sciuri; test: Antimicrobial activity against methicillin-resistant coagulase-negative Staphylococcus sciuri assessed as intermediate resistant isolates after 24 hrs by broth microdilution method
[29] = test system: Staphylococcus aureus; test: Antimicrobial activity against methicillin-resistant Staphylococcus aureus assessed as intermediate resistant isolates after 24 hrs by broth microdilution method
[30] = test system: Staphylococcus aureus; test: Antimicrobial activity against methicillin-susceptible Staphylococcus aureus assessed as susceptible isolates after 24 hrs by broth microdilution method
[31] = test system: Staphylococcus haemolyticus; test: Bactericidal activity against methicillin-susceptible coagulase-negative Staphylococcus haemolyticus after 24 hrs by plate counting method; procedure, shortened: as §3
[32] = test system: Mammaliicoccus sciuri; test: Antimicrobial activity against methicillin-susceptible coagulase-negative Staphylococcus sciuri after 24 hrs by broth microdilution method; procedure, shortened: as §2
[33] = test system: Staphylococcus hominis; test: Antimicrobial activity against methicillin-susceptible coagulase-negative Staphylococcus hominis after 24 hrs by broth microdilution method; procedure, shortened: as §2
[34] = test system: Staphylococcus aureus; test: Antimicrobial activity against methicillin-susceptible Staphylococcus aureus assessed as resistant isolates after 24 hrs by broth microdilution method
[35] = test system: Staphylococcus haemolyticus; test: Antimicrobial activity against methicillin-susceptible coagulase-negative Staphylococcus haemolyticus assessed as resistant isolates after 24 hrs by broth microdilution method
[36] = test system: Staphylococcus aureus; test: Bactericidal activity against methicillin-resistant Staphylococcus aureus after 24 hrs by plate counting method
[37] = test system: Staphylococcus hominis; test: Antimicrobial activity against methicillin-resistant coagulase-negative Staphylococcus hominis assessed as intermediate resistant isolates after 24 hrs by broth microdilution method
[38] = Staphylococcus epidermidis, 24 h

CN[C@H](CC(C)C)C(=O)N[C@H]1C(=O)N[C@@H](CC(N)=O)C(=O)N[C@H]2C(=O)N[C@H]3C(=O)N[C@H](C(=O)N[C@H](C(=O)O)c4cc(O)cc(O)c4-c4cc3ccc4O)[C@H](O)c3ccc(c(Cl)c3)Oc3cc2cc(c3O[C@@H]2O[C@H](CO)[C@@H](O)[C@H](O)[C@H]2O[C@H]2C[C@](C)(N)[C@H](O)[C@H](C)O2)Oc2ccc(cc2Cl)[C@H]1O [VANCOMYCIN]
Activity [1]: 100% | Activity [2]: 100% | Activity [3]: 100% | MIC [4]: 0.125 µg/mL (≈ 0.0863 µM) | MIC50 [4]: 0.125 µg/mL (≈ 0.0863 µM) | MIC90 [4]: 2 µg/mL (≈ 1.38 µM) | MBC50 [5]: 1 µg/mL (≈ 0.69 µM) | MBC90 [5]: 4 µg/mL (≈ 2.76 µM) | MBC [5, 38]: 0.125 µg/mL (≈ 0.0863 µM) | Activity [6]: 100% | MIC [7]: 0.125 µg/mL (≈ 0.0863 µM) | MIC50 [7]: 0.125 µg/mL (≈ 0.0863 µM) | MIC90 [7]: 2 µg/mL (≈ 1.38 µM) | Activity [8]: 100% | Activity [9]: 0% | MBC50 [10]: 2 µg/mL (≈ 1.38 µM) | MBC90 [10]: 4 µg/mL (≈ 2.76 µM) | MBC [10, 38]: 0.5 µg/mL (≈ 0.345 µM) | Activity [11]: 0% | Activity [12]: 0% | Activity [13]: 0% | Activity [14]: 0% | MBC50 [15]: 2 µg/mL (≈ 1.38 µM) | MBC90 [15]: 4 µg/mL (≈ 2.76 µM) | MBC ([15]; Staphylococcus hominis, 24 h): 0.5 µg/mL (≈ 0.345 µM) | Activity [16]: 100% | Activity [17]: 100% | Activity [18]: 12% | Activity [19]: 0% | MIC50 [20]: 0.25 µg/mL (≈ 0.173 µM) | MIC90 [20]: 1 µg/mL (≈ 0.69 µM) | Activity [21]: 0% | MBC50 [22]: 1 µg/mL (≈ 0.69 µM) | MBC90 [22]: 4 µg/mL (≈ 2.76 µM) | MBC ([22]; Mammaliicoccus sciuri, 24 h): 0.125 µg/mL (≈ 0.0863 µM) | Activity [23]: 0% | Activity [24]: 0% | MBC50 [25]: 1 µg/mL (≈ 0.69 µM) | MBC90 [25]: 4 µg/mL (≈ 2.76 µM) | MBC ([25]; Staphylococcus simulans, 24 h): 0.125 µg/mL (≈ 0.0863 µM) | MBC50 [26]: 2 µg/mL (≈ 1.38 µM) | MBC90 [26]: 4 µg/mL (≈ 2.76 µM) | MBC ([26]; Mammaliicoccus sciuri, 24 h): 0.5 µg/mL (≈ 0.345 µM) | MBC50 [27]: 1 µg/mL (≈ 0.69 µM) | MBC90 [27]: 4 µg/mL (≈ 2.76 µM) | MBC ([27]; Staphylococcus hominis, 24 h): 0.125 µg/mL (≈ 0.0863 µM) | Activity [28]: 0% | Activity [29]: 0% | Activity [30]: 100% | MBC50 [31]: 1 µg/mL (≈ 0.69 µM) | MBC90 [31]: 4 µg/mL (≈ 2.76 µM) | MBC ([31]; Staphylococcus haemolyticus, 24 h): 0.125 µg/mL (≈ 0.0863 µM) | MIC50 [32]: 0.25 µg/mL (≈ 0.173 µM) | MIC90 [32]: 1 µg/mL (≈ 0.69 µM) | MIC50 [33]: 0.25 µg/mL (≈ 0.173 µM) | MIC90 [33]: 1 µg/mL (≈ 0.69 µM) | Activity [34]: 0% | Activity [35]: 0% | MBC50 [36]: 1 µg/mL (≈ 0.69 µM) | MBC90 [36]: 2 µg/mL (≈ 1.38 µM) | MBC ([36]; Staphylococcus aureus, 24 h): 0.5 µg/mL (≈ 0.345 µM) | Activity [37]: 0%
